Assay results: ChEMBL document CHEMBL2086252, “Syntheses and evaluation of anticonvulsant activity of novel branched alkyl carbamates” (J Med Chem, 2012)
Activity calls are given as the source filed them. No cut-off for these calls is given here.

What was measured:
Mus musculus [1] = assay: Anticonvulsant activity in albino CF1 mouse assessed as protection against maximal electroshock-induced seizures at 300 mg/kg, ip after 0.5 hrs; format: functional, organism-based; design: dose 300 mg/kg
Procedure, shortened: (§1)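 Mice dosed ip at 30, 100 or 300 mg/kg, then tested 0.5 h and 4 h after administration in the MES or scMet test. Protection was recorded as animals protected over animals tested. Neurotoxicity was recorded as motor impairment or sedation, as animals affected over animals tested.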

Mus musculus [2] = assay: Neurotoxicity in albino CF1 mouse assessed as minimal motor impairment at 3 mg/kg, ip after 0.5 hrs by rotarod test; format: toxicity, organism-based; design: dose 3 mg/kg, route intraperitoneal; details: in vivo
Mus musculus [3] = assay: Anticonvulsant activity in ip dosed albino CF1 mouse assessed as protection against maximal electroshock-induced seizures; format: functional
Procedure, shortened: (§2)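 Quantitative testing: rats dosed orally or ip in MES and scMet tests, and mice dosed ip, including the 6 Hz (32 mA) psychomotor seizure test. ED50 and TD50 were reported in mg/kg with ranges in parentheses. Protective index was calculated as TD50/ED50.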

Mus musculus [4] = assay: Anticonvulsant activity in albino CF1 mouse assessed as protection against maximal electroshock-induced seizures at 3 mg/kg, ip after 0.5 hrs; format: functional, organism-based; design: dose 3 mg/kg
Rattus norvegicus [5] = assay: Protective index, ratio of TD50 for po dosed Sprague-Dawley albino rat by rotarod test to ED50 for po dosed Sprague-Dawley albino rat by maximal electroshock seizures test; format: functional
Procedure, shortened: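 Protective index calculated as TD50/ED50, with TD50 and ED50 taken from the same species and dosing route.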

Rattus norvegicus [6] = assay: Neurotoxicity in Sprague-Dawley albino rat assessed as minimal motor impairment at 30 mg/kg, po by rotarod test; format: toxicity, organism-based; design: dose 30 mg/kg, route oral; details: in vivo
Procedure, shortened: (§3)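 Rats dosed orally. Anti-MES protection was scored as animals protected over animals tested at each time after dosing. Neurotoxicity was scored as motor impairment or sedation, as animals affected over animals tested.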

Mus musculus [7] = assay: Anticonvulsant activity in albino CF1 mouse assessed as protection against subcutaneous metrazol-induced seizures at 300 mg/kg, ip after 4 hrs; format: functional, organism-based; design: dose 300 mg/kg; procedure, shortened: as §1
Rattus norvegicus [8] = assay: Neurotoxicity in pilocarpine-induced status epilepticus Sprague-Dawley albino rat model assessed as minimal motor impairment at 200 mg/kg, ip after 0.5 hrs by rotarod test; format: toxicity, organism-based; design: dose 200 mg/kg, route intraperitoneal; details: in vivo
Procedure, shortened: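 Rat pilocarpine status epilepticus model: test carbamate given at 0 or 30 min after the first observed Racine stage 3 motor seizure, which marks SE onset. Neurotoxicity was scored within the same model.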

Mus musculus [9] = assay: Anticonvulsant activity in albino CF1 mouse assessed as protection against subcutaneous metrazol-induced seizures at 300 mg/kg, ip after 0.5 hrs; format: functional, organism-based; design: dose 300 mg/kg; procedure, shortened: as §1
Mus musculus [10] = assay: Anticonvulsant activity in albino CF1 mouse assessed as protection against maximal electroshock-induced seizures at 30 mg/kg, ip after 4 hrs; format: functional, organism-based; design: dose 30 mg/kg; procedure, shortened: as §1
Rattus norvegicus [11] = assay: Anticonvulsant activity in Sprague-Dawley albino rat assessed as protection against maximal electroshock-induced seizures at 30 mg/kg, po after 1 hr; format: functional, organism-based; design: dose 30 mg/kg; procedure, shortened: as §3
[12] = Neurotoxicity in ip dosed albino CF1 mouse assessed as minimal motor impairment by rotarod test; format: toxicity, organism-based; details: in vivo; procedure, shortened: as §2
Mus musculus [13] = assay: Anticonvulsant activity in albino CF1 mouse assessed as protection against maximal electroshock-induced seizures at 10 mg/kg, ip after 0.5 hrs; format: functional, organism-based; design: dose 10 mg/kg
Mus musculus [14] = assay: Neurotoxicity in albino CF1 mouse assessed as minimal motor impairment at 300 mg/kg, ip after 0.5 hrs by rotarod test; format: toxicity, organism-based; design: dose 300 mg/kg, route intraperitoneal; details: in vivo; procedure, shortened: as §1
Mus musculus [15] = assay: Neurotoxicity in albino CF1 mouse assessed as minimal motor impairment at 100 mg/kg, ip after 4 hrs by rotarod test; format: toxicity, organism-based; design: dose 100 mg/kg, route intraperitoneal; details: in vivo; procedure, shortened: as §1
Rattus norvegicus [16] = assay: Anticonvulsant activity in Sprague-Dawley albino rat assessed as protection against maximal electroshock-induced seizures at 30 mg/kg, po after 15 mins; format: functional, organism-based; design: dose 30 mg/kg; procedure, shortened: as §3
Mus musculus [17] = assay: Neurotoxicity in albino CF1 mouse assessed as minimal motor impairment at 300 mg/kg, ip after 4 hrs by rotarod test; format: toxicity, organism-based; design: dose 300 mg/kg, route intraperitoneal; details: in vivo; procedure, shortened: as §1
Mus musculus [18] = assay: Anticonvulsant activity in albino CF1 mouse assessed as protection against subcutaneous metrazol-induced seizures at 100 mg/kg, ip after 4 hrs; format: functional, organism-based; design: dose 100 mg/kg; procedure, shortened: as §1
Rattus norvegicus [19] = assay: Anticonvulsant activity in Sprague-Dawley albino rat assessed as protection against maximal electroshock-induced seizures at 30 mg/kg, po after 4 hrs; format: functional, organism-based; design: dose 30 mg/kg; procedure, shortened: as §3
Mus musculus [20] = assay: Neurotoxicity in albino CF1 mouse assessed as minimal motor impairment at 10 mg/kg, ip after 0.5 hrs by rotarod test; format: toxicity, organism-based; design: dose 10 mg/kg, route intraperitoneal; details: in vivo
Mus musculus [21] = assay: Anticonvulsant activity in albino CF1 mouse assessed as protection against subcutaneous metrazol-induced seizures at 30 mg/kg, ip after 4 hrs; format: functional, organism-based; design: dose 30 mg/kg; procedure, shortened: as §1
Mus musculus [22] = assay: Neurotoxicity in albino CF1 mouse assessed as minimal motor impairment at 30 mg/kg, ip after 0.5 hrs by rotarod test; format: toxicity, organism-based; design: dose 30 mg/kg, route intraperitoneal; details: in vivo; procedure, shortened: as §1
Mus musculus [23] = assay: Neurotoxicity in albino CF1 mouse assessed as minimal motor impairment at 30 mg/kg, ip after 4 hrs by rotarod test; format: toxicity, organism-based; design: dose 30 mg/kg, route intraperitoneal; details: in vivo; procedure, shortened: as §1
Rattus norvegicus [24] = assay: Anticonvulsant activity in po dosed Sprague-Dawley albino rat assessed as protection against maximal electroshock-induced seizures; format: functional; procedure, shortened: as §2
Mus musculus [25] = assay: Anticonvulsant activity in albino CF1 mouse assessed as protection against maximal electroshock-induced seizures at 30 mg/kg, ip after 0.5 hrs; format: functional, organism-based; design: dose 30 mg/kg; procedure, shortened: as §1
Mus musculus [26] = assay: Anticonvulsant activity in albino CF1 mouse assessed as protection against maximal electroshock-induced seizures at 100 mg/kg, ip after 4 hrs; format: functional, organism-based; design: dose 100 mg/kg; procedure, shortened: as §1
[27] = Neurotoxicity in po dosed Sprague-Dawley albino rat assessed as minimal motor impairment by rotarod test; format: toxicity, organism-based; details: in vivo
Procedure, shortened: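 Rats dosed orally; 4 rats per time point after dosing. Neurotoxicity was scored as motor impairment or sedation and reported as number of animals affected over number tested.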

Mus musculus [28] = assay: Anticonvulsant activity in albino CF1 mouse assessed as protection against maximal electroshock-induced seizures at 100 mg/kg, ip after 0.5 hrs; format: functional, organism-based; design: dose 100 mg/kg; procedure, shortened: as §1
Mus musculus [29] = assay: Anticonvulsant activity in albino CF1 mouse assessed as protection against maximal electroshock-induced seizures at 300 mg/kg, ip after 4 hrs; format: functional, organism-based; design: dose 300 mg/kg; procedure, shortened: as §1
Mus musculus [30] = assay: Anticonvulsant activity in albino CF1 mouse assessed as protection against subcutaneous metrazol-induced seizures at 30 mg/kg, ip after 0.5 hrs; format: functional, organism-based; design: dose 30 mg/kg; procedure, shortened: as §1
Rattus norvegicus [31] = assay: Anticonvulsant activity in Sprague-Dawley albino rat assessed as protection against maximal electroshock-induced seizures at 30 mg/kg, po after 30 mins; format: functional, organism-based; design: dose 30 mg/kg; procedure, shortened: as §3
Rattus norvegicus [32] = assay: Anticonvulsant activity in ip dosed Sprague-Dawley albino rat assessed as protection against pilocarpine-induced status epilepticus after 0.5 hrs; format: functional
Procedure, shortened: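 Pilocarpine status epilepticus model in rats. Number and severity of convulsive seizures were observed behaviourally.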

With `NC(=O)OCCc1ccccc1` [PHENYLETHYL CARBAMATE] the Activity (Mus musculus [1]) was “Active”, the Activity (Mus musculus [2]) was “Non-toxic” and the ED50 (Mus musculus [3]) was 18 mg/kg. For the same compound, the Activity (Mus musculus [4]) was “inactive”, the “Ratio TD50/ED50” value (Rattus norvegicus [5]) was less than 25 and the Activity (Rattus norvegicus [6]) was “Non-toxic”. For the same compound, the Activity (Mus musculus [7]) was “inactive”, the Activity (Rattus norvegicus [8]) was “Toxic” and the Activity (Mus musculus [9]) was “Active”. For the same compound, the Activity (Mus musculus [10]) was “inactive”, the Activity (Rattus norvegicus [11]) was “Active” and the TD50 [12] was 114 mg/kg. The Activity (Mus musculus [13]) was “inactive”, the Activity (Mus musculus [14]) was “Toxic” and the Activity (Mus musculus [15]) was “Non-toxic”. The Activity (Rattus norvegicus [16]) was “Active”, the Activity (Mus musculus [17]) was “Non-toxic” and the Activity (Mus musculus [18]) was “inactive”. The Activity (Rattus norvegicus [19]) was “inactive”, the Activity (Mus musculus [20]) was “Non-toxic” and the Activity (Mus musculus [21]) was “inactive”. The Activity (Mus musculus [22]) was “Non-toxic”, the Activity (Mus musculus [23]) was “Non-toxic” and the ED50 (Rattus norvegicus [24]) was 16 mg/kg. For the same compound, the Activity (Mus musculus [25]) was “Active”, the Activity (Mus musculus [26]) was “inactive” and the TD50 [27] was less than 400 mg/kg. The Activity (Mus musculus [28]) was “Active”, the Activity (Mus musculus [29]) was “Active” and the Activity (Mus musculus [30]) was “inactive”. The Activity (Rattus norvegicus [31]) was “Active”, the ED50 (Rattus norvegicus [32]) was 105 mg/kg and the ED97 (Rattus norvegicus [32]) was 221 mg/kg.
